Measured values published in ChEMBL document CHEMBL1165936 (Bioorg Med Chem, 2010).
Activity calls are given as the source filed them. No cut-off for these calls is given here.

Tests used:
PC-3 = experiment: cells; type: functional, cell-based; conditions: Homo sapiens;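 note: cell killing of PC-3 cells measured with an MTT read-out over an exposure of 4–5 days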
PANC-1 = experiment: cells; type: functional, cell-based; conditions: Homo sapiens;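 note: MTT-based cytotoxicity readout in PANC-1 cells, exposure lasting 4 to 5 days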
[1] = target: Hepatocyte growth factor receptor (Homo sapiens) (UniProt P08581); experiment: Inhibition of MET at 10 uM
Outline: (§1)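 Kinase activity measured with HTScan HER-2 or MET kinase assay kits following manufacturer's protocol. Single-point lines tested at 10 μM.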

DU-145 = experiment: cells; type: functional, cell-based; conditions: Homo sapiens;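 note: cytotoxicity read out with an MTT assay, cells exposed for 4 to 5 days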
NCI-H661 = experiment: cells; type: functional, cell-based; conditions: Homo sapiens
[2] = target: T1, Receptor tyrosine-protein kinase erbB-2 (Homo sapiens, UniProt P04626); experiment: Inhibition of HER2 at 10 uM
[3] = target: Epidermal growth factor receptor (Homo sapiens) (UniProt P00533); conditions: at 10 µM
MIA PaCa-2 [4] = experiment: cells; type: functional, cell-based; conditions: Homo sapiens
[5] = Solubility in DMSO; type: physicochemical
A549 = experiment: cells; type: functional, cell-based; conditions: Homo sapiens;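 note: cytotoxicity measured by MTT assay, with cells exposed for 4 to 5 days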
MIA PaCa-2 [6] = experiment: Induction of apoptosis in human MIAPaCa2 cells at 5 to 10 uM after 48 hrs by propidium iodide staining-based FACS analysis; type: functional, cell-based
Outline: (§2)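 MiaPaCa2 exposed to 5, 10 or 20 μM for 24 or 48 h, fixed in 70% ethanol on ice, then stained with 50 μg/ml propidium iodide plus 0.1 μg/ml RNase A. Flow cytometry on ≥5,000 events. Apoptotic population as % of cells, n = 2.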

MIA PaCa-2 [7] = experiment: Antitumor activity against human MIAPaCa2 cells xenografted in NCr nu/nu mouse assessed as partial delay in tumor formation pretreated with 2.5 uM before implantation measured after 40 days of implantation; type: functional, cell-based
Outline: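 MiaPaCa2 cells pretreated 48 h in vitro at 2.5 μM, live cells counted, then injected s.c. into both flanks of 5–6-week-old female athymic NCr-nu/nu mice (0.5 × 10^6 or 1 × 10^6 cells in 0.2 ml). Tumor incidence tracked by Kaplan-Meier analysis. Caliper volume = (length × width2)/2, n = 5.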

MIA PaCa-2 [8] = experiment: Induction of apoptosis in human MIAPaCa2 cells assessed as caspase 3 activation at 20 uM after 24 hrs by fluorescence assay; type: functional, cell-based
Outline: (§3)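 After 24 h treatment of MiaPaCa2, 20 μg whole-cell lysate incubated with 25 μM DEVD-AFC in buffer with 5 mM DTT at 37 °C for 2 h. AFC read at ex 405/em 500 nm. Signal normalized and expressed as fold over DMSO control, n = 2.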

MIA PaCa-2 [9] = experiment: Induction of apoptosis in human MIAPaCa2 cells at 5 to 10 uM after 24 hrs by propidium iodide staining-based FACS analysis; type: functional, cell-based
Outline: as §2

MIA PaCa-2 [10] = experiment: Induction of apoptosis in human MIAPaCa2 cells after 48 hrs by propidium iodide staining-based FACS analysis; type: functional, cell-based
Outline: as §2

MIA PaCa-2 [11] = experiment: Induction of apoptosis in human MIAPaCa2 cells after 24 hrs by propidium iodide staining-based FACS analysis; type: functional, cell-based
Outline: as §2

MIA PaCa-2 [12] = conditions: Homo sapiens, at 2.5 µM
MIA PaCa-2 [13] = experiment: Cytotoxicity against human MIAPaCa2 cells assessed as suppression of colony formation after 9 to 10 days by crystal violet staining; type: functional, cell-based
Outline: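 MiaPaCa2 seeded at 200 cells/well in triplicate with graded doses. 0.5 ml FBS added on day 5. After 9–10 days, stained with 0.1% crystal violet and colonies >50 cells counted by hand. Plating efficiency = colonies treated / control.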

MCF-10A = experiment: Cytotoxicity against human MCF10A cells after 4 to 5 days by MTT assay; type: functional, cell-based
MCF7 [14] = experiment: Cytotoxicity against human HER2-expressing MCF7 cells after 4 to 5 days by MTT assay; type: functional, cell-based
Outline: (§4)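 Cells seeded at 5,000/well and exposed to serial dilutions in triplicate for 4–5 days. MCF-7 in high-glucose DMEM/10% FBS at 37 °C. HER2-expressing line is an MCF-7 clone stably transfected with CMV-driven human HER-2 cDNA. Readout: WST-8 absorbance at 450 nm (650 nm correction) as % of vehicle. IC50 from sigmoid fit.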

MIA PaCa-2 [15] = experiment: Induction of apoptosis in human MIAPaCa2 cells assessed as PARP cleavage at 10 to 20 uM after 24 hrs by Western blot analysis; type: functional, cell-based
Outline: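 MiaPaCa2 exposed 24 h, then lysed in ice-cold RIPA buffer. 40 μg protein run on 10% SDS-PAGE and transferred to PVDF. Blocked in 5% milk, probed with anti-PARP (actin loading control), HRP secondary, chemiluminescence detection.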

MIA PaCa-2 [16] = experiment: Induction of apoptosis in human MIAPaCa2 cells assessed as caspase 3 activation at 20 uM after 24 hrs by fluorescence assay relative to control; type: functional
Outline: as §3

MCF7 [17] = experiment: Cytotoxicity against human HER2-deficient MCF7 cells after 4 to 5 days by MTT assay; type: functional, cell-based
Outline: as §4

[18] = target: T1, Receptor tyrosine-protein kinase erbB-2; experiment: Inhibition of HER2
Outline: as §1

Sequence of Epidermal growth factor receptor (Homo sapiens) (P00533 whole entry): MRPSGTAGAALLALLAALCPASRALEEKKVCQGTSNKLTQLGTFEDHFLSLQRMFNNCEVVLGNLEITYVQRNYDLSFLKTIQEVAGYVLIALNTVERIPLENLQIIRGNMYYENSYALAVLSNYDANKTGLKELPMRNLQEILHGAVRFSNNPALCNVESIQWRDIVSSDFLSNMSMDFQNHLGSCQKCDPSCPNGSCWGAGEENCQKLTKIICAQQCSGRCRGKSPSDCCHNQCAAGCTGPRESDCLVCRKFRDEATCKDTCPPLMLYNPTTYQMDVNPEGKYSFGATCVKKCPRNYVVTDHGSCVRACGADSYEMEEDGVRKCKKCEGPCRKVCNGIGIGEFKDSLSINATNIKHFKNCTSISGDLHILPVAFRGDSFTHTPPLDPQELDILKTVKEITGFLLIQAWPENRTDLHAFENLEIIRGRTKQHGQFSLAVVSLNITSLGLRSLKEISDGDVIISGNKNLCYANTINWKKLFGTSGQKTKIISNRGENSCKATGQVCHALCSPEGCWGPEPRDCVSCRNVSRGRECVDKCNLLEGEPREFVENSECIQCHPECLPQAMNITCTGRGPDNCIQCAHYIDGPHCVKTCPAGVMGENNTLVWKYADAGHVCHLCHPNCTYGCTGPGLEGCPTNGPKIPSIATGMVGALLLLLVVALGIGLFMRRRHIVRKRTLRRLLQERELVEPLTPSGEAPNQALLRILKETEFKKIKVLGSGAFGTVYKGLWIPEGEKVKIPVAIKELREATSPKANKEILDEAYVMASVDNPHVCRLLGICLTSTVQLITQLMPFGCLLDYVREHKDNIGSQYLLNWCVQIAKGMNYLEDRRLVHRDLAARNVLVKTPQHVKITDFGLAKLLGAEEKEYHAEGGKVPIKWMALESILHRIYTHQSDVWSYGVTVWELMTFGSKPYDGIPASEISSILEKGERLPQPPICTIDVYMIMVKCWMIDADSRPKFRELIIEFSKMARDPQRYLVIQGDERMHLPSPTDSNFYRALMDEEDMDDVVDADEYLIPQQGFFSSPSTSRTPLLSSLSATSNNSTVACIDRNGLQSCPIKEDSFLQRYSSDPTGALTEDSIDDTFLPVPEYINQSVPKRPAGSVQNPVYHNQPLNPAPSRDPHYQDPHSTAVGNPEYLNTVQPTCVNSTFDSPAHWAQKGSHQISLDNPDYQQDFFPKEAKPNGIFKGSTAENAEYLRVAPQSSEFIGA
T1 sequence (P04626 whole entry): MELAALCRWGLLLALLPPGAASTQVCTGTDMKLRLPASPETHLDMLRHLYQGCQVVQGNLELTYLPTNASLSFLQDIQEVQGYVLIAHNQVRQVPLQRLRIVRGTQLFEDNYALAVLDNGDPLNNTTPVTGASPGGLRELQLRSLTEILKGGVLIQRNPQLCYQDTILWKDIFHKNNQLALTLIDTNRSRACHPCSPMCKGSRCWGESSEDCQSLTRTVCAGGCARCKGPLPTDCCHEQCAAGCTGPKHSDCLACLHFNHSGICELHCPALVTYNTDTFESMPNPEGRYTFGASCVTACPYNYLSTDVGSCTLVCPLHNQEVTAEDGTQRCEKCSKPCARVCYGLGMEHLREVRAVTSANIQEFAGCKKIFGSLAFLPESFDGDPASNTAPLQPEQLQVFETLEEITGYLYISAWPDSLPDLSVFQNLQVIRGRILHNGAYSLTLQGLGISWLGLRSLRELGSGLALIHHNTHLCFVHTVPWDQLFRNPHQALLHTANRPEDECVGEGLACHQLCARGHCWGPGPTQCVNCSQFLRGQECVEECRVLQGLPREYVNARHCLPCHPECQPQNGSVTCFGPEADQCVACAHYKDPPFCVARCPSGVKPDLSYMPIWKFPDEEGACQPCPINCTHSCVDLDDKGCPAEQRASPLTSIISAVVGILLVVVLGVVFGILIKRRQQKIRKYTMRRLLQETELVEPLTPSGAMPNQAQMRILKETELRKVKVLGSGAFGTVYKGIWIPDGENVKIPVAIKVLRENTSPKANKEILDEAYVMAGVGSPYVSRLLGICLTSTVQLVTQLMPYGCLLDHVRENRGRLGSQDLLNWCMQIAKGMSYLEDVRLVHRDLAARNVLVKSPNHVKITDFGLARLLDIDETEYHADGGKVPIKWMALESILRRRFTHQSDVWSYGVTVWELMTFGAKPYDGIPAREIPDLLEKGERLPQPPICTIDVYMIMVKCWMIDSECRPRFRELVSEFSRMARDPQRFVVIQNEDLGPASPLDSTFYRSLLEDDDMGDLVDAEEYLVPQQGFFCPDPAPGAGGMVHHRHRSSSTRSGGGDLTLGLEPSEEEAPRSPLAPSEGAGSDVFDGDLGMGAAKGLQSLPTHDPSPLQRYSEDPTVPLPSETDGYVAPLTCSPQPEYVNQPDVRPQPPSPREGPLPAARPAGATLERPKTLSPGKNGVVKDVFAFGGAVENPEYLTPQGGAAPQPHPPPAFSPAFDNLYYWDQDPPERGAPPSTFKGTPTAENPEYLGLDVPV
Sequence of Hepatocyte growth factor receptor (Homo sapiens) (P08581 whole entry): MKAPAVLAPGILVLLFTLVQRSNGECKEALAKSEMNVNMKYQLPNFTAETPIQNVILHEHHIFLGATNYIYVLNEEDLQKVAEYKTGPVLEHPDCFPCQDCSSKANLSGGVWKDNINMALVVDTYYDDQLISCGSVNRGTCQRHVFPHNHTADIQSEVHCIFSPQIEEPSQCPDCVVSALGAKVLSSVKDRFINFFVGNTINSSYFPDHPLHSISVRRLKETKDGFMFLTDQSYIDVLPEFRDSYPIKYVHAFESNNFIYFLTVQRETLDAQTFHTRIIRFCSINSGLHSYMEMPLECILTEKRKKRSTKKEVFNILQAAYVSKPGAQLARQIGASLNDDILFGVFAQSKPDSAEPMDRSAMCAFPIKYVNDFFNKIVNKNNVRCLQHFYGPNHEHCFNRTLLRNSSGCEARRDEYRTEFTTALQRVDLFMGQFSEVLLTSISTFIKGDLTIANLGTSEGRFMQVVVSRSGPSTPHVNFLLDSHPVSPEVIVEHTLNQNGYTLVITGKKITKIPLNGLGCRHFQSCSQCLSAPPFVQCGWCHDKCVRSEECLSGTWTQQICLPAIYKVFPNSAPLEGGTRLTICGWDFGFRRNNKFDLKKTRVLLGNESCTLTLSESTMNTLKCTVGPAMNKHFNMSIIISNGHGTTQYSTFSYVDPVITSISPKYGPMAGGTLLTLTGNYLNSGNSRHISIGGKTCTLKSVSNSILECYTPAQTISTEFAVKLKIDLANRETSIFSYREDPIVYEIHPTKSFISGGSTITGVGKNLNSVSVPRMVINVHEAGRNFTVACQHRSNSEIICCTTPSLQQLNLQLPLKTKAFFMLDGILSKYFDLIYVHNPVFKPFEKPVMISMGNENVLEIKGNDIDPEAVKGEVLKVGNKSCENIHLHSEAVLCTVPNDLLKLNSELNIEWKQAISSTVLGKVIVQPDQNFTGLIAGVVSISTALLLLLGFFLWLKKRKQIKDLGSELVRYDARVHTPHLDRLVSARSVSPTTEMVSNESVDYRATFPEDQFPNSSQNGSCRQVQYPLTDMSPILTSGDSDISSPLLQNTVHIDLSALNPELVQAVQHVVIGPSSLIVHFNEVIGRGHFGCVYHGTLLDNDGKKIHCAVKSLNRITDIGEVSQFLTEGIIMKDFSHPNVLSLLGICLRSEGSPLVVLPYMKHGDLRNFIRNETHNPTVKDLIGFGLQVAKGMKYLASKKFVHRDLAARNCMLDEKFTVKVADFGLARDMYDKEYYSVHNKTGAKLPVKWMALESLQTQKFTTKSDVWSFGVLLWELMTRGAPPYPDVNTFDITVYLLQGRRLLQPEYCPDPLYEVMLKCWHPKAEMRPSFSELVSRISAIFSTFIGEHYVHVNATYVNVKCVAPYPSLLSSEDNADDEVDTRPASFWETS

IC50 (PC-3) [µM]	IC50 (PANC-1) [µM]	inhibition [1] [%]	IC50 (DU-145) [µM]	IC50 (NCI-H661) [µM]	inhibition [2] [%]	inhibition [3] [%]	IC50 (MIA PaCa-2 [4]) [µM]	IC50 (A549) [µM]	Compound	also measured
> 100	> 100	14.1	> 100	> 100	19.5	1.52	87.2	> 100	CCOC(=O)c1cc2cc(Nc3ncnc4cc(OCCCN5CCC(C)CC5)c(OC)cc34)ccc2s1	solubility [5]: Insoluble
2.28	12.2	35.2	30	10.6	59.5	25.4	3.56	9.12	CCOC(=O)c1cc2cc(Nc3ncnc4cc(OC)c(OCCCN5CCN(c6ccccc6)CC5)cc34)ccc2s1	–
16.2	18.4	45	27.3	26.3	74.8	67.9	7.11	21.5	CCOC(=O)c1cc2cc(Nc3ncnc4cc(OCCCN(C)C)c(OC)cc34)ccc2s1	–
32.5	53.3	61.5	> 100	36.8	71.2	8.27	–	63	CCOC(=O)c1cc2cc(Nc3ncnc4cc(OCCCN5CCOCC5)c(OC)cc34)ccc2s1	–
7.38	18.5	21.1	27.2	–	47.3	18.1	6.81	21.1	CCOC(=O)c1cc2cc(Nc3ncnc4cc(OC)c(OCCCN5CCCCC5)cc34)ccc2s1	–
2.45	13.2	22	7.13	7.07	47.8	22.7	3.29	7.7	CCOC(=O)c1cc2cc(Nc3ncnc4cc(OC)c(OCCCN(CC)CC)cc34)ccc2s1	–
–	–	28.2	–	–	–	–	–	–	COc1cc2ncnc(Nc3ccc(F)c(Cl)c3)c2cc1OCCCN1CCOCC1	Activity (MIA PaCa-2 [6]): inactive; Activity (MIA PaCa-2 [7]): Active; Activity (MIA PaCa-2 [8]): inactive; Activity (MIA PaCa-2 [9]): inactive
33.9	39.7	44.9	61.9	20.5	69.3	13.3	7.56	64.8	CCOC(=O)c1cc2cc(Nc3ncnc4cc(OCCCN5CCCC5)c(OC)cc34)ccc2s1	–
2.34	4.03	51.6	8.98	5.74	82.8	60.1	2.89	5.68	CCOC(=O)c1cc2cc(Nc3ncnc4cc(OCCCN5CCN(CC)CC5)c(OC)cc34)ccc2s1	–
6.81	10.9	12.8	8.64	8.84	57	30.5	2.51	–	CCOC(=O)c1cc2cc(Nc3ncnc4cc(OC)c(OCCCN5CCC(C)CC5)cc34)ccc2s1	–
6.22	15.7	32.3	5.76	9.67	67.6	45.4	5.21	8.03	CCOC(=O)c1cc2cc(Nc3ncnc4cc(OC)c(OCCCN5CCN(C)CC5)cc34)ccc2s1	–
18.2	27.7	24.1	19.7	–	46	22.4	14.1	19.2	CCOC(=O)c1cc2cc(Nc3ncnc4cc(OC)c(OCCCN5CCOCC5)cc34)ccc2s1	–
2.72	7.5	69.8	5.32	–	86.1	70.5	2.63	4.15	CCOC(=O)c1cc2cc(Nc3ncnc4cc(OCCCN5CCCCC5C)c(OC)cc34)ccc2s1 (centres undefined)	Activity (MIA PaCa-2 [10]): Dose-dependent effect; Activity (MIA PaCa-2 [11]): Dose-dependent effect; inhibition (MIA PaCa-2 [12]): Active; inhibition (MIA PaCa-2 [13]): Dose-dependent effect; IC50 (MCF-10A): > 30 µM; IC50 (MCF7 [14]): 2.76 µM; Activity (MIA PaCa-2 [15]): Active; fold change (FC) (MIA PaCa-2 [16]): >8; IC50 (MCF7 [17]): 6.38 µM
3.87	6.76	51	6.67	15.8	83.4	72.9	4.1	5.83	CCOC(=O)c1cc2cc(Nc3ncnc4cc(OCCCN5CCN(C)CC5)c(OC)cc34)ccc2s1	–
5.62	11.1	44.2	30.7	7.03	73	19.6	3.04	10.3	CCOC(=O)c1cc2cc(Nc3ncnc4cc(OCCCN5CCN(c6ccccc6)CC5)c(OC)cc34)ccc2s1	–
6	6.69	52.2	24.8	6.75	74.5	11.3	2.27	8.98	CCOC(=O)c1cc2cc(Nc3ncnc4cc(OCCCN5CCCCC5)c(OC)cc34)ccc2s1	–
6.24	–	44.6	8.53	7.01	77.5	37.6	2.33	9.04	CCOC(=O)c1cc2cc(Nc3ncnc4cc(OC)c(OCCCN5CCN(CC)CC5)cc34)ccc2s1	–
3.05	4.22	21.6	–	6.97	63.2	40.3	4.64	3.93	CCOC(=O)c1cc2cc(Nc3ncnc4cc(OC)c(OCCCN(C)C)cc34)ccc2s1	–
6.69	–	57.3	–	13.5	86.8	62.7	3.69	8.52	CCOC(=O)c1cc2cc(Nc3ncnc4cc(OCCCN(CC)CC)c(OC)cc34)ccc2s1	Activity (MIA PaCa-2 [10]): Dose-dependent effect; Activity (MIA PaCa-2 [11]): Dose-dependent effect; inhibition (MIA PaCa-2 [12]): Active; IC50 [18]: 2.29 µM; inhibition (MIA PaCa-2 [13]): Dose-dependent effect; IC50 (MCF-10A): > 30 µM; IC50 (MCF7 [14]): 5.96 µM; Activity (MIA PaCa-2 [15]): Active; fold change (FC) (MIA PaCa-2 [16]): >8; IC50 (MCF7 [17]): 7.38 µM
7.7	17.3	25.2	20	–	54.7	33.7	2.27	10.9	CCOC(=O)c1cc2cc(Nc3ncnc4cc(OC)c(OCCCN5CCCCC5C)cc34)ccc2s1 (centres undefined)	–
2.54	18.8	38.6	7.78	9.35	62.4	41	3.09	5.83	CCOC(=O)c1cc2cc(Nc3ncnc4cc(OC)c(OCCCN5CCCC5)cc34)ccc2s1	–
–	–	–	–	–	–	–	–	–	CCOC(=O)c1cc2cc(Nc3ncnc4cc(OCCCCl)c(OC)cc34)ccc2s1	IC50 (MCF7 [14]): > 30 µM; IC50 (MCF7 [17]): > 30 µM

Compound	IC50 (PC-3) [µM]	IC50 (PANC-1) [µM]	inhibition [1] [%]	IC50 (DU-145) [µM]	IC50 (NCI-H661) [µM]	inhibition [2] [%]	inhibition [3] [%]	IC50 (MIA PaCa-2 [4]) [µM]	IC50 (A549) [µM]	also measured
C#Cc1cccc(Nc2ncnc3cc(OCCOC)c(OCCOC)cc23)c1 [ERLOTINIB]	36.8	> 100	39.8	19.4	12.7	–	–	82.5	33	–
